Active and inactive are the calls of the source. The rule behind the calls is not given here.
Assays:
[1] = system: Plasmodium falciparum; test: Antiplasmodial activity against Plasmodium falciparum schizont infected in human erythrocytes assessed as inhibition of ring-stage parasite growth at 1 to 50 uM after 24 by propidium iodide staining-based FACS analysis; type: functional, organism-based
[2] = system: Plasmodium falciparum; test: Antiplasmodial activity against Plasmodium falciparum schizont infected in human erythrocytes assessed as effect on schizont morphology at 1 to 50 uM after 24 by propidium iodide staining-based FACS analysis; type: functional, organism-based
[3] = system: Plasmodium falciparum; test: Antiplasmodial activity against Plasmodium falciparum infected in human erythrocytes assessed as blockade of parasite-mediated rupture of erythrocytes by Giemsa staining; type: functional, organism-based
Method in brief: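 Giemsa-stained thin blood films were read from schizonts exposed at 36 h post invasion to 10 µM inhibitor, to assess rupture and morphology.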

[4] = molecular target: T1, Probable cathepsin C (Plasmodium falciparum 3D7) (UniProt Q8IIJ9); test: Inhibition of Plasmodium falciparum 3D7 cathepsin C by fluorescence spectrophotometry
T1 sequence (whole entry): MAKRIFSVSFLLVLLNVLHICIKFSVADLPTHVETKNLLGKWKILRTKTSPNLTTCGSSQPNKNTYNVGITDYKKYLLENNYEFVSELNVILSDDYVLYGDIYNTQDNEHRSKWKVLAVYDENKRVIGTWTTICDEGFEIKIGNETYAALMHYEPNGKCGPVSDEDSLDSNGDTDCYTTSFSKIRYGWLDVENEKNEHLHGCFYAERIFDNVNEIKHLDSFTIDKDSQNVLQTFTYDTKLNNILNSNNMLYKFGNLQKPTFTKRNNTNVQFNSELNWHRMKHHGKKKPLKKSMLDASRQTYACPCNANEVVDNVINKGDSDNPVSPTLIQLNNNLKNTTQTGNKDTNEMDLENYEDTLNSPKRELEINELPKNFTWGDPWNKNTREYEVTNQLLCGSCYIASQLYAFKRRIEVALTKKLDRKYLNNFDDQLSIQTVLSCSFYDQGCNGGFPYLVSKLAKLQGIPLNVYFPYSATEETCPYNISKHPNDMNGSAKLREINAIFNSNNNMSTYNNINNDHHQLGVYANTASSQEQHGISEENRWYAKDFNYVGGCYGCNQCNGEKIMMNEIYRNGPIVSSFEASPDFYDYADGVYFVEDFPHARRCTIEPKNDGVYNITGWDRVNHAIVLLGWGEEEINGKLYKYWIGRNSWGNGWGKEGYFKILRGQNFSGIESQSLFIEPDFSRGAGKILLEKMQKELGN

| inhibition [4] | SMILES | inhibition [1] | Activity [2] | Activity [3] |
| --- | --- | --- | --- | --- |
| Active | CCC[C@H](N)C(=O)N[C@H](/C=C/S(=O)(=O)c1ccccc1)CCc1ccccc1 | Active | inactive | Active |
| Active | C[C@H](N)C(=O)N[C@H](/C=C/S(=O)(=O)c1ccccc1)CCc1ccccc1 | Active | inactive | Active |

From ChEMBL document CHEMBL1240337, “Identification of proteases that regulate erythrocyte rupture by the malaria parasite Plasmodium falciparum” (Nat Chem Biol, 2008)
